In ChEMBL document CHEMBL3272042, “Novel heterocyclic nitrofurfural hydrazones. In vivo antirypanosomal activity” (J Med Chem, 1976):
≈ marks a conversion by molar mass, not a printed value. Calls of active or inactive are those of the source. The calls are words filed in the database; no cut-off is given here.

What was measured:
Trypanosoma cruzi [1] = test: Antitrypanosomal activity against bloodstream forms of Trypanosoma cruzi infected in C3H/He mouse assessed as increase in mean survival time at 100 mg/kg, po bid administered through gavage starting 3 days post challenge for 5 successive days relative to control; assay type: functional; conditions: for survival at 100 mg/kg: Trypanosoma cruzi, po, 72 h
Outline: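 Male C3H/He mice infected ip with 2×10^3 bloodstream T. cruzi (Brazilian strain). Compound micronized to 0.5-2.0 μ and suspended in 0.9% NaCl, 1.0% Na carboxymethylcellulose, 0.5% Tween 80, 0.05% antifoam B; given at 100 mg/kg (0.01 ml/2 g) by gavage twice daily for 5 days from day 3 post-infection; groups of 7. Value is percent IMST over untreated controls; Student's t test.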

Trypanosoma cruzi [2] = test: Antitrypanosomal activity against bloodstream forms of Trypanosoma cruzi infected in C3H/He mouse assessed as parasitologic cures at 200 mg/kg, po administered 4 times a day through gavage starting 3 days post challenge for 5 successive days relative to control; assay type: functional, organism-based; design: dose 200 mg/kg
Outline: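 Male C3H/He mice were infected ip with 2×10^3 bloodstream T. cruzi forms (Brazilian strain). Compound was given orally at 200 mg/kg four times daily for 5 days, then followed for parasitemia, survival and body weight.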

Trypanosoma cruzi [3] = test: Antitrypanosomal activity against bloodstream forms of Trypanosoma cruzi infected in C3H/He mouse assessed as parasitologic cures at 100 mg/kg, po bid administered through gavage starting 3 days post challenge for 5 successive days relative to control; assay type: functional, organism-based; design: dose 100 mg/kg
Outline: (§1)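 Male C3H/He mice were infected ip with 2×10^3 bloodstream forms of a Brazilian T. cruzi strain. Compounds were micronized to 0.5-2.0 μ and suspended in 0.9% NaCl, 1.0% Na-CMC, 0.5% Tween 80 and 0.05% antifoam B, dosed at 0.01 ml/2 g body weight. Groups of seven got 100 mg/kg by gavage twice daily for 5 days, starting day 3 postinfection, with untreated controls.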

Mus musculus [4] = test: Toxicity in C3H/He mouse infected with bloodstream forms of Trypanosoma cruzi assessed as weight loss at 200 mg/kg, po qid administered 4 times a day through gavage starting 3 days post challenge for 5 successive days; conditions: in vivo, 72 h
Mus musculus [5] = test: Toxicity in C3H/He mouse infected with bloodstream forms of Trypanosoma cruzi assessed as weight loss at 100 mg/kg, po bid administered through gavage starting 3 days post challenge for 5 successive days; assay type: organism-based; design: dose 100 mg/kg, route oral; conditions: in vivo, 72 h; outline: as §1
Trypanosoma cruzi [6] = test: Antitrypanosomal activity against bloodstream forms of Trypanosoma cruzi by in vitro assay; assay type: functional; conditions: for MIC: Trypanosoma cruzi
Outline: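 Serial dilution in liquid culture in Warren's medium. Read-outs are the minimum inhibitory concentration (MIC) and the minimum lethal concentration (MLC), both in μg/ml.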

Trypanosoma cruzi [7] = test: Antitrypanosomal activity against bloodstream forms of Trypanosoma cruzi infected in C3H/He mouse assessed as increase in mean survival time at 100 mg/kg, ip bid starting 3 days post challenge for 5 successive days relative to control; assay type: functional; conditions: 72 h, route intraperitoneal
Outline: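 Infection: ip inoculation of 2×10^3 bloodstream forms of a Brazilian T. cruzi strain into male C3H/He mice. Compound given by intraperitoneal route, 100 mg/kg twice daily. Value is percent increase in mean survival time beyond untreated controls, taken from mortality records; significance by Student's t test.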

| Structure (SMILES) | survival at 100 mg/kg (Trypanosoma cruzi [1]) [%] | Activity (Trypanosoma cruzi [2]) | Activity (Trypanosoma cruzi [3]) | Activity (Mus musculus [4]) | Activity (Mus musculus [5]) | MLC (Trypanosoma cruzi [6]) [µg/mL] | MIC (Trypanosoma cruzi [6]) [µg/mL] | survival at 100 mg/kg (Trypanosoma cruzi [7]) [%] | Survival (Trypanosoma cruzi [1]) [%] |
| --- | --- | --- | --- | --- | --- | --- | --- | --- | --- |
| Cc1cc(N/N=C/c2ccc([N+](=O)[O-])o2)n2nccc2n1 | 63.4 | inactive | inactive | Toxic | Non-toxic | 10 (≈ 34.9 µM) | 10 (≈ 34.9 µM) | – | – |
| O=[N+]([O-])c1ccc(/C=N/Nc2cc(Cl)nc3ccnn23)o1 | 36.3 | – | – | – | Non-toxic | 1 (≈ 3.26 µM) | < 1 | – | – |
| Cc1cc(N/N=C/c2ccc([N+](=O)[O-])o2)n2ncc(-c3ccc(Cl)cc3)c2n1 | – | – | – | – | Non-toxic | 3.2 (≈ 8.06 µM) | 1 (≈ 2.52 µM) | 20.5 | – |
| Cc1cc(N/N=C/c2ccc([N+](=O)[O-])o2)n2ccnc2n1 | – | – | – | – | – | >100 | > 100 | – | – |
| Cc1cc(N/N=C/c2ccc([N+](=O)[O-])o2)n2ncc(-c3ccccc3)c2n1 | – | – | – | – | Non-toxic | 1 (≈ 2.76 µM) | < 1 | – | – |
| Cc1cc(N/N=C/c2ccc([N+](=O)[O-])o2)n2ncc(S(=O)(=O)O)c2n1 | 9 | – | – | – | Non-toxic | 100 (≈ 273 µM) | > 10 | – | – |
| Cc1nc(N/N=C/c2ccc([N+](=O)[O-])o2)n2nc(-c3ccccc3)cc2n1 | 24.9 | – | – | – | – | 3.2 (≈ 8.81 µM) | 1 (≈ 2.75 µM) | – | – |
| O=[N+]([O-])c1ccc(/C=N/Nc2cc(Cl)nc3nccn23)o1 | 4.4 | – | – | – | – | 100 (≈ 326 µM) | 10 (≈ 32.6 µM) | – | – |
| Cc1cc(N/N=C/c2ccc([N+](=O)[O-])o2)n2ncc(S(=O)(=O)[O-])c2n1.[Na+] | – | – | – | – | Non-toxic | >100 | > 100 | – | 8.5 |
| Cc1cc(N/N=C/c2ccc([N+](=O)[O-])o2)n2ncc(Br)c2n1 | 21.9 | – | – | – | Non-toxic | >100 | 100 (≈ 274 µM) | – | – |
| Cc1cc(N/N=C/c2ccc([N+](=O)[O-])o2)n2ncnc2n1 | 4.3 | – | – | – | – | >100 | > 100 | – | – |
| O=[N+]([O-])c1ccc(/C=N/Nc2cc(Cl)nc3c(Cl)cnn23)o1 | 14.6 | – | – | – | Non-toxic | 10 (≈ 29.3 µM) | 10 (≈ 29.3 µM) | – | – |
| O=[N+]([O-])c1ccc(/C=N/Nc2ccnc3ccnn23)o1 | < 1 | – | – | – | Non-toxic | 10 (≈ 36.7 µM) | 10 (≈ 36.7 µM) | – | – |
| CCOC(=O)c1cnn2c(N/N=C/c3ccc([N+](=O)[O-])o3)cc(C)nc12 | 1.3 | – | – | – | Non-toxic | 10 (≈ 27.9 µM) | 10 (≈ 27.9 µM) | – | – |
